The source of these data is ChEMBL document CHEMBL1759864, “Synthesis and proteasome inhibition of lithocholic acid derivatives” (Bioorg Med Chem Lett, 2011).

SMILES strings stand for the structures. Activity calls are given as the source filed them. The calls are words filed in the database; no cut-off is given here. Where a SMILES comes first, the peptide text is derived from it.

Test system in the first experiment: not listed separately
Briefly: Inhibition of chymotrypsin-like activity of 20S proteasome.
One may read the IC50 as the concentration needed to halve the response being measured. High values mean a need for much substance, low ones inhibition by little substance. Take `CC(CC(=O)O[C@@H]1CC[C@@]2(C)[C@H](CC[C@@H]3[C@@H]2CC[C@]2(C)[C@@H]([C@H](C)CCC(=O)O)CC[C@@H]32)C1)C(=O)O` (some centres not stated): the midpoint of inhibition, the IC50, lay at 11.5 µM.

Take `C[C@H](CCC(=O)O)[C@H]1CC[C@H]2[C@@H]3CC[C@@H]4C[C@H](OC(=O)Cc5cccc(CC(=O)O)c5)CC[C@]4(C)[C@H]3CC[C@]12C`: the IC50 came out at 1.9 µM.

`COC(=O)CC[C@@H](C)[C@H]1CC[C@H]2[C@@H]3CC[C@@H]4C[C@H](O)CC[C@]4(C)[C@H]3CC[C@]12C`: the inhibition entry was “inactive”.

As to `CCOC(=O)CC[C@@H](C)[C@H]1CC[C@H]2[C@@H]3CC[C@@H]4C[C@H](OC(=O)CCCCCC(=O)O)CC[C@]4(C)[C@H]3CC[C@]12C`, the inhibition result is “inactive”.

For `CCOC(=O)CC[C@@H](C)[C@H]1CC[C@H]2[C@@H]3CC[C@@H]4C[C@H](O)CC[C@]4(C)[C@H]3CC[C@]12C`, the inhibition result was “inactive”.

As to `C[C@H](CCC(=O)O)[C@H]1CC[C@H]2[C@@H]3CC[C@@H]4C[C@H](OC(=O)CCCCC(=O)O)CC[C@]4(C)[C@H]3CC[C@]12C`, the IC50 came out at 3.5 µM.

Consider `C[C@H](CCC(=O)O)[C@H]1CC[C@H]2[C@@H]3CC[C@@H]4C[C@H](OC(=O)COCC(=O)O)CC[C@]4(C)[C@H]3CC[C@]12C`, for which the IC50 worked out at 6.9 µM.

Regarding `C[C@H](CCC(=O)O)[C@H]1CC[C@H]2[C@@H]3CC[C@@H]4C[C@H](OC(=O)CCC(=O)O)CC[C@]4(C)[C@H]3CC[C@]12C`, the IC50 turned out to be 10.3 µM.

For the compound `C[C@H](CCC(=O)O)[C@H]1CC[C@H]2[C@@H]3CC[C@@H]4C[C@H](OC(=O)CC5(CC(=O)O)CCCC5)CC[C@]4(C)[C@H]3CC[C@]12C`, 2.2 µM corresponded to half-maximal inhibition (IC50).

Consider `C[C@H](CCC(=O)O)[C@H]1CC[C@H]2[C@@H]3CC[C@@H]4C[C@H](OC(=O)c5ccccc5C(=O)O)CC[C@]4(C)[C@H]3CC[C@]12C`, for which the IC50 came out at 8.6 µM.

`C[C@H](CCC(=O)O)[C@H]1CC[C@H]2[C@@H]3CC[C@@H]4C[C@H](O)CC[C@]4(C)[C@H]3CC[C@]12C` [LITHOCHOLIC ACID] came in with an IC50 of 18.1 µM.

Take `C[C@H](CCC(=O)O)[C@H]1CC[C@H]2[C@@H]3CC[C@@H]4C[C@H](OC(=O)CCCC(=O)O)CC[C@]4(C)[C@H]3CC[C@]12C`: the half-maximal inhibitory concentration (IC50) is 10.8 µM.

Compound `C[C@H](CCC(=O)O)[C@H]1CC[C@H]2[C@@H]3CC[C@@H]4C[C@H](OC(=O)Cc5ccc(CC(=O)O)cc5)CC[C@]4(C)[C@H]3CC[C@]12C` registered an IC50 of 3.8 µM.

On to `COC(=O)CC[C@@H](C)[C@H]1CC[C@H]2[C@@H]3CC[C@@H]4C[C@H](OC(=O)Cc5cccc(CC(=O)O)c5)CC[C@]4(C)[C@H]3CC[C@]12C`, for which the inhibition entry is “inactive”.

Turning to `C[C@H](CCC(=O)O)[C@H]1CC[C@H]2[C@@H]3CC[C@@H]4C[C@H](OC(=O)[C@@H]5CCCC[C@H]5C(=O)O)CC[C@]4(C)[C@H]3CC[C@]12C`, 8.5 µM corresponded to half-maximal inhibition (IC50).

As to `COC(=O)CC[C@@H](C)[C@H]1CC[C@H]2[C@@H]3CC[C@@H]4C[C@H](OC(=O)CCCCCC(=O)O)CC[C@]4(C)[C@H]3CC[C@]12C`, the inhibition result is “inactive”.

Regarding `C[C@H](CCC(=O)O)[C@H]1CC[C@H]2[C@@H]3CC[C@@H]4C[C@H](OC(=O)CCCCCC(=O)O)CC[C@]4(C)[C@H]3CC[C@]12C`, the inhibition result was “inactive”.

In the case of `CSCC[C@@H](C=O)NC(=O)[C@H](CC(C)C)NC(=O)[C@H](CC(C)C)NC(C)=O` (Ac-Leu-Leu-Met-aldehyde), the IC50 worked out at 5.2 µM.

In turn, `CC(C(=O)O)C(C)C(=O)O[C@@H]1CC[C@@]2(C)[C@H](CC[C@@H]3[C@@H]2CC[C@]2(C)[C@@H]([C@H](C)CCC(=O)O)CC[C@@H]32)C1` (some centres not stated) had an IC50 of 5.8 µM.

Biological target in a further experiment: not listed separately
Briefly: Inhibition of caspase-like activity of 20S proteasome.
In the case of `C[C@H](CCC(=O)O)[C@H]1CC[C@H]2[C@@H]3CC[C@@H]4C[C@H](OC(=O)Cc5cccc(CC(=O)O)c5)CC[C@]4(C)[C@H]3CC[C@]12C`, the IC50 turned out to be 6.5 µM.

Test system in a further experiment: not listed separately
The experiment is described as follows: Inhibition of trypsin-like activity of 20S proteasome.
In the case of `C[C@H](CCC(=O)O)[C@H]1CC[C@H]2[C@@H]3CC[C@@H]4C[C@H](OC(=O)Cc5cccc(CC(=O)O)c5)CC[C@]4(C)[C@H]3CC[C@]12C`, it took 9.1 µM to reach half-maximal inhibition (IC50).

A further experiment concerns HeLa. The experiment is described as follows: Inhibition of proteasome activity in human HeLa cells transfected with UbG76V-GFP assessed as accumulation of ubiquitinG76V-GFP at 7.5 uM after 24 hrs by fluorescence microscopy. In short, it runs like this: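 HeLa cells stably expressing Ub^G76V-GFP, grown in DMEM with 10% heat-inactivated FBS at 37 °C, humidified. Cells seeded at 10,000 per well and exposed to compound at 7.5 µM for 24 h. Proteasome block is read as intracellular Ub^G76V-GFP accumulation (green fluorescence), documented by fluorescence microscopy against untreated cells.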
As for `C[C@H](CCC(=O)O)[C@H]1CC[C@H]2[C@@H]3CC[C@@H]4C[C@H](OC(=O)CC5(CC(=O)O)CCCC5)CC[C@]4(C)[C@H]3CC[C@]12C`, the inhibition entry was “Active”.
